Laboratory results taken from ChEMBL document CHEMBL1795214, “Discovery of novel xanthone derivatives as xanthine oxidase inhibitors” (Bioorg Med Chem Lett, 2011).

Columns and labels:
[1] = molecular target: T1, Xanthine dehydrogenase/oxidase (Bos taurus, UniProt P80457); test: Inhibition of bovine Xanthine oxidase assessed as reduction in uric acid level by spectrophotometry
[2] = molecular target: T1, Xanthine dehydrogenase/oxidase; test: Inhibition of bovine Xanthine oxidase assessed as reduction in uric acid level at 10 ug/ml by spectrophotometry; details: cattle
In short: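 Single-concentration screen at 10 μg/mL. XO activity was followed spectrophotometrically as uric acid formation at 293 nm and reported as percent inhibition. Below 60% inhibition at this concentration was recorded as not active.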

T1 sequence (P80457 whole entry): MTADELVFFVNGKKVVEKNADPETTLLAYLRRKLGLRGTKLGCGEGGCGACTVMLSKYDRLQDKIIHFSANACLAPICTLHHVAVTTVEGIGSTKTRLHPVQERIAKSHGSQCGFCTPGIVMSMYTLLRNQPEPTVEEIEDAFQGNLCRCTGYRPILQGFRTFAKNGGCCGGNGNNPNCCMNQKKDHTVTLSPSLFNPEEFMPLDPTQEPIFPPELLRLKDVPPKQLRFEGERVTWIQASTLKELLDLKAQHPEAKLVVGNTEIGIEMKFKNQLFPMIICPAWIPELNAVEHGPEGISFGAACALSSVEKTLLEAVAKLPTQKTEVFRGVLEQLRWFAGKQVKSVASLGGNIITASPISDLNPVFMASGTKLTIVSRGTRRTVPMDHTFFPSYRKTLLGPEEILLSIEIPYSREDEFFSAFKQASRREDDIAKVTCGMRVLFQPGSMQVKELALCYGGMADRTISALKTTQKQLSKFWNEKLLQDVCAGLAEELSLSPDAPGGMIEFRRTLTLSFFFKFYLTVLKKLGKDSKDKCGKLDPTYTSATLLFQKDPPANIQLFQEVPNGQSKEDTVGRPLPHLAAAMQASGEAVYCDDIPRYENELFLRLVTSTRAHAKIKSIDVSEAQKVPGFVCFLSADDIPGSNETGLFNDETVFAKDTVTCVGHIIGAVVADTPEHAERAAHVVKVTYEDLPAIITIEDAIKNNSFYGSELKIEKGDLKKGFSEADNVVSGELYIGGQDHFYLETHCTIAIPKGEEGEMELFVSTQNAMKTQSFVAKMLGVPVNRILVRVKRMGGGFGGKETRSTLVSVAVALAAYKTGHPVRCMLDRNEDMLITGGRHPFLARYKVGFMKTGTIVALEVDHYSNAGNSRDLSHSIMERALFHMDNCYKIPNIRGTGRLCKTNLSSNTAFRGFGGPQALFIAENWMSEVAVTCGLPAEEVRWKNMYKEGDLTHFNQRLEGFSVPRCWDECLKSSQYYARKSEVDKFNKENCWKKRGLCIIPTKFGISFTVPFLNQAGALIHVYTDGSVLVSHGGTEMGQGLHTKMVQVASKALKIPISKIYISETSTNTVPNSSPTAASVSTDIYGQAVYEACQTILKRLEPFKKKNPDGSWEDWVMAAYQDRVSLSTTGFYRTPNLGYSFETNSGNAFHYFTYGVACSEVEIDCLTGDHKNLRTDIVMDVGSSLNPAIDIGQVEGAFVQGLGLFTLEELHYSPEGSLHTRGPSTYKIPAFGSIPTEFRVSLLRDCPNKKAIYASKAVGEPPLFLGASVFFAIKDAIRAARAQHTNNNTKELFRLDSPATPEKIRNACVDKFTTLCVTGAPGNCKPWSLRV

SMILES | IC50 [1] | inhibition at 10 µg/mL [2]
N#Cc1ccc(COc2cc(O)cc3oc4cc(O)c(O)cc4c(=O)c23)cc1 | 4.67 µM | –
O=c1c2cc(O)c(O)cc2oc2cc(O)cc(OCc3cccc(Br)c3)c12 | – | < 60%
N#Cc1cccc(COc2cc(O)cc3oc4cc(O)c(O)cc4c(=O)c23)c1 | – | < 60%
Cc1ccccc1COc1cc(O)cc2oc3cc(O)c(O)cc3c(=O)c12 | 7.08 µM | –
Cc1cccc(COc2cc(O)cc3oc4cc(O)c(O)cc4c(=O)c23)c1 | 13.6 µM | –
O=c1c2cc(O)c(O)cc2oc2cc(O)cc(OCc3c(Cl)cccc3Cl)c12 | – | < 60%
O=c1c2cc(O)c(O)cc2oc2cc(O)cc(OCc3ccc(Cl)cc3Cl)c12 | – | < 60%
O=c1c2cc(O)c(O)cc2oc2cc(O)cc(OCc3cccc(Cl)c3)c12 | – | < 60%
O=c1c2cc(O)c(O)cc2oc2cc(O)cc(OCc3ccc([N+](=O)[O-])cc3)c12 | – | < 60%
O=c1c2cc(O)c(O)cc2oc2cc(O)cc(OCc3ccccc3Cl)c12 | 6.41 µM | –
O=c1c2cc(O)c(O)cc2oc2cc(O)cc(OCc3ccc(Cl)cc3)c12 | 4.7 µM | –
O=c1c2cc(O)c(O)cc2oc2cc(O)cc(OCc3ccccc3[N+](=O)[O-])c12 | – | < 60%
O=c1c2cc(O)c(O)cc2oc2cc(O)cc(OCc3cccc(F)c3)c12 | – | < 60%
O=c1c2cc(O)c(O)cc2oc2cc(O)cc(OCc3ccc(Br)cc3)c12 | 20.1 µM | –
O=c1c2cc(O)c(O)cc2oc2cc(O)cc(OCc3ccccc3F)c12 | – | < 60%
Cc1ccc(COc2cc(O)cc3oc4cc(O)c(O)cc4c(=O)c23)cc1 | 5.73 µM | –
O=c1c2cc(O)c(O)cc2oc2cc(O)cc(OCc3ccc(F)cc3)c12 | – | < 60%
O=c1c2cc(O)c(O)cc2oc2cc(O)cc(OCc3cccc([N+](=O)[O-])c3)c12 | – | < 60%
O=c1c2cc(O)c(O)cc2oc2cc(O)cc(OCc3ccccc3Br)c12 | – | < 60%
N#Cc1ccccc1COc1cc(O)cc2oc3cc(O)c(O)cc3c(=O)c12 | – | < 60%
